From article PMC10450354 (Bioactive Materials, 2023)

Tests used:
[1] = test system: BMSCs; assay: Transwell migration of BMSCs in coculture; format: cell-based, mouse
Procedure, shortened: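 BMSCs were obtained from 4-week-old SPF C57BL/6J mouse bone marrow, red-cell-lysed at 4 °C for 10 min, and cultured at 37 °C and 5% CO2. They were then cocultured with macrophages given no treatment, IL-4, or IL-4 plus test nanofibers. BMSC migration was assessed at 0, 24 and 48 h and expressed as percentage of migrating cells; mean ± SD, n = 3.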

[2] = test system: BMDMs; assay: Flow cytometry of M2 markers in BMDMs incubated with IL-4 and UPNs; format: cell-based, mouse; conditions: for effect of inhibitor on UPN-induced CD206 expression: flow cytometry, IL-4 and UPN induced macrophages
Procedure, shortened: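 Bone marrow cells from C57BL/6J mice were red-cell-lysed and grown as BMDMs at 37 °C and 5% CO2 in M-CSF medium (40 ng/ml). Medium was replenished on days 2 and 3 and renewed on day 5. Groups were untreated, IL-4, test nanofibers, and IL-4 plus test nanofibers. STAT6-IN-1 (p-STAT6 inhibitor) was applied with IL-4 plus nanofibers. CD163 and CD206 were quantified by flow cytometry; mean ± SD, n = 3.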

[3] = test system: p-STAT6; assay: p-STAT6 immunofluorescence in M2-type macrophages; format: cell-based, mouse; conditions: 24 h; semiquantitative; Ctrl group 1.7%; Fig. 4E
[4] = test system: macrophages; assay: TEM of macrophage mitochondria; format: cell-based, mouse; conditions: Ctrl group nearly 20%, Fig. 2J
Procedure, shortened: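 Macrophages derived from mouse bone marrow in M-CSF medium (40 ng/ml), refreshed on days 2, 3 and 5, then induced with peptide or nanofibers. Imaged by transmission electron microscopy. Expanded mitochondria scored as a fraction of total mitochondria. Mean ± SD, n = 3.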

[5] = test system: bone defects in mice; assay: Gene transcript sequencing of bone defects in mice treated with UPs; format: in vivo, mouse; conditions: mice treated with UPs for 14 days (tail vein injection); Fig. 3A
[6] = test system: macrophages; assay: Microscopic observation of macrophage state with UP and UPN; format: cell-based, mouse; conditions: 800 μg/ml, 0, 48 and 72 h; Figure S7 A-C
Procedure, shortened: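 Peptide and nanofiber preparations pre-incubated 6 h. Cells then cultured with them for 0, 48 and 72 h. Cell activity state checked by light microscopy alongside a CCK-8 proliferation read (100 μl per 2 ml medium, 2 h, absorbance 450 nm).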

IL-4: interleukin-4, used to induce M2-type macrophages
percentage of migrating cells at 24 h ([1]; 24 h, control group nearly 2%, Fig. 5I): 7.2%
number of migrating cells at 48 h ([1]; 48 h, control group 4.8%, Fig. 5J): 13.7%
expression of CD163 ([2]; BMDMs, flow cytometry quantification, n = 3, Ctrl nearly 17.2%, Fig. 3L): 50.3%
expression of CD206 ([2]; BMDMs, flow cytometry quantification, n = 3, Ctrl nearly 18.1%, Fig. 3M): 40.9%
p-STAT6 fluorescence intensity [3]: 7.8%

C/C(=C\C(=O)N[C@H](C(=O)N1CCC[C@H]1C(=O)N(c1ccccc1)c1ccc(I)cc1)C(C)(C)C)c1ccc(OP(=O)(O)O)cc1 [STAT6-IN-1]
effect of inhibitor on UPN-induced CD206 expression [2]: inhibited UPN-induced expression of the M2-type macrophage marker CD206

Ser-Glu-Ser-Ser-Glu [UP]
percentage of swollen mitochondria [4]: 38%
expression of Arg1 and CD163 in bone defects [5]: marked increase in the expression of Arg1 and CD163
active status of macrophages under the microscope [6]: not significantly toxic

O=C(Nc1ccccc1)c1cc([N+](=O)[O-])ccc1Cl [GW9662]
effect of inhibitor on UPN-induced CD206 expression [2]: inhibited UPN-induced expression of the M2 type macrophage marker CD206
